The target in assay [1] is T1, Adenosine receptor A1 (Homo sapiens, UniProt P30542).
T1 sequence (P30542 whole entry): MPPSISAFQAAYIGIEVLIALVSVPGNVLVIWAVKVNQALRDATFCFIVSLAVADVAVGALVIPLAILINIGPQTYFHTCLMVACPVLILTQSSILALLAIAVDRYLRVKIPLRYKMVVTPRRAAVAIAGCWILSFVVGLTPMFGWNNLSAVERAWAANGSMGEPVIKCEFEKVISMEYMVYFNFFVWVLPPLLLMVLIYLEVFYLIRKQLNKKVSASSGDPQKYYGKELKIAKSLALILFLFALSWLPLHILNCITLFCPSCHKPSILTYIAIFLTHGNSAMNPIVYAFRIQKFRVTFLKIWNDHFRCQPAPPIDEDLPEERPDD
The experiment in a line: Displacement of [3H]CPX from human Adenosine A1 receptor expressed in CHO cells. It is filed as cell-based. A general note: In a radioligand displacement assay an active substance lowers the binding of a labelled ligand.

In assay [2] the target is T1, Adenosine receptor A1. As to the kind of experiment: Displacement of [3H]CPX from human Adenosine A1 receptor expressed in DDT1MF-2 cells. Format: cell-based.
Assay [3] deals with T2, Adenosine receptor A2a (Homo sapiens, UniProt P29274).
T2 sequence (P29274 whole entry): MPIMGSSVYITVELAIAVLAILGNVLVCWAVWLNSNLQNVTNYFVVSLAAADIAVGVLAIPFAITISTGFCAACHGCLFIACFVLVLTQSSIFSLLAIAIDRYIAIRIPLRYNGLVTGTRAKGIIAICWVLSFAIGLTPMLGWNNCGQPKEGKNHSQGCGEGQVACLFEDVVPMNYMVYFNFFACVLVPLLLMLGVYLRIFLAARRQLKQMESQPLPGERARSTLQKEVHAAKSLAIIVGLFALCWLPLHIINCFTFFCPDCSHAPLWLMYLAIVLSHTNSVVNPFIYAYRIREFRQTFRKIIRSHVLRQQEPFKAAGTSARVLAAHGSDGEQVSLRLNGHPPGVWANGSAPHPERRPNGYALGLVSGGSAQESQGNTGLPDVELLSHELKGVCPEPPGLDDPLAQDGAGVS
For assay [4], the target named is T1, Adenosine receptor A1. As to the kind of experiment: Competitive antagonist activity at human Adenosine A1 receptor expressed in yeast cells after 16 hrs by LacZ reporter gene assay. It is filed as cell-based. Conditions: read-out: pA2 (converted). A general note: In a reporter assay the amount or activity of a reporter protein is the signal.
Assay [5] has as its target T3, Adenosine receptor A1 (Homo sapiens) (UniProt P30542).
T3 sequence (whole entry): T1 sequence (P30542 whole entry)

The target in assay [6] is T4, Adenosine receptor A2b (Homo sapiens) (UniProt P29275).
T4 sequence (whole entry): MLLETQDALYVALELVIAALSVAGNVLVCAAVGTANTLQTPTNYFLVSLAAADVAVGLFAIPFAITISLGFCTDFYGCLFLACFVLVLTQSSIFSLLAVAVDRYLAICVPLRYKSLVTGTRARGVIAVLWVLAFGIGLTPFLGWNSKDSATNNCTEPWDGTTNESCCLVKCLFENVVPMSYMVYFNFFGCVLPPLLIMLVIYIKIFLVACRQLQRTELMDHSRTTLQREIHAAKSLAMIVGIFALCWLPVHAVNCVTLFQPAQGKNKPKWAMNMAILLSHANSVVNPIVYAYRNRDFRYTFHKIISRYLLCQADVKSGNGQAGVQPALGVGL
As to the kind of experiment: Agonist activity at human Adenosine A2B receptor expressed in yeast cells coexpressed with chimeric GPA1/Galphas at 100 µM after 16 hrs by beta-galactosidase reporter gene assay. It is filed as cell-based. In outline:
(§1)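 Yeast (Δfar1, FUS1-lacZ) express A2BR from the GAPDH promoter alongside Gpa1p/Gαs chimera. The OD600 is 0.02 and compound is added in 1% v/v DMSO for 16 h at 30°C. β-Galactosidase is read with ONPG at OD430, normalised as (OD430−OD620)/OD620. […] Three-parameter logistic fit gives EC50 and Emax. Data are from 5-8 independent experiments.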

Assay [7] addresses T4, Adenosine receptor A2b (Homo sapiens). As to the kind of experiment: Binding affinity to human Adenosine A2B receptor expressed in yeast cells coexpressed with GPA1/Galphas. It is filed as cell-based. In short, it runs like this:
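pKA is derived by non-linear regression of the operational model of agonism applied to 16 h yeast FUS1-lacZ concentration-response data, with A2BR coupled to the GPA1/Gαs chimera.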

The target in assay [8] is T2, Adenosine receptor A2a. The experiment in a line: Agonist activity at human Adenosine A2A receptor expressed in yeast cells coexpressed with chimeric GPA1/Galphas at 100 uM after 16 hrs by beta-galactosidase reporter gene assay. Format: cell-based. In outline: (§2)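 Human receptor expressed from GAPDH promoter (p426-GPD) in Δfar1 FUS1-lacZ yeast with Gpa1p(1-467) carrying the 5 C-terminal Gα residues. Cells are grown overnight in SD-URA at 30°C, diluted 1:10 and grown 8 h. They are set to OD600 0.02 and given compound at 1% v/v DMSO for 16 h at 30°C. A2A strain is grown in SD-URA-HIS, with 5 mM 3-amino-triazole in treatment media. Read-out: ONPG, (OD430−OD620)/OD620.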

Assay [9] concerns the target T3, Adenosine receptor A1 (Homo sapiens). The experiment in a line: Agonist activity at human Adenosine A1 receptor expressed in yeast cells coexpressed with chimeric GPA1/Galphai1 at 100 uM after 16 hrs by beta galactosidase reporter gene assay. Format: cell-based. In outline: as §2
The target is the same in assay [10]. The source holds these as a separate data set.
Assay [11] addresses T4, Adenosine receptor A2b (Homo sapiens). As to the kind of experiment: Agonist activity at human Adenosine A2B receptor expressed in yeast cells coexpressed with chimeric GPA1/Galphas after 16 hrs by beta-galactosidase reporter gene assay relative to NECA. It is filed as cell-based. In short, it runs like this:
as §1

A further assay addresses T5, Adenosine receptor A2b (Homo sapiens, UniProt P29275).
T5 sequence (P29275 whole entry): T4 sequence (whole entry)
As to the kind of experiment: (§3) Agonist activity at human Adenosine A2B receptor expressed in yeast cells coexpressed with chimeric GPA1/Galphas after 16 hrs by beta-galactosidase reporter gene assay. It is filed as cell-based. In outline:
(§4)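 Yeast (Δfar1, FUS1-lacZ) express A2BR from the GAPDH promoter alongside Gpa1p/Gαs chimera. The OD600 is 0.02 and compound is added in 1% v/v DMSO for 16 h at 30°C. β-Galactosidase is read with ONPG at OD430, normalised as (OD430−OD620)/OD620. Three-parameter logistic fit gives EC50 and Emax. Data are from 5-8 independent experiments.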

Assay [12] has as its target T1, Adenosine receptor A1. As to the kind of experiment: Agonist activity at human Adenosine A1 receptor transfected in CHO-K1 cells assessed as inhibition of forskolin-stimulated cAMP production after 30 mins by multimode microplate reader analysis. Format: functional, cell-based. On the technique in general: Changes in cAMP serve as a functional read-out for many G protein-coupled receptors.

The target of assay [13] is T2, Adenosine receptor A2a. The experiment in a line: Agonist activity at human Adenosine A2A receptor expressed in yeast cells coexpressed with chimeric GPA1/Galphas after 16 hrs by beta-galactosidase reporter gene assay. It is filed as cell-based.
Assay [14] has as its target T4, Adenosine receptor A2b (Homo sapiens).
In assay [15] the target is T1, Adenosine receptor A1. The experiment in a line: Agonist activity at human Adenosine A1 receptor expressed in yeast cells coexpressed with chimeric GPA1/Galphai1 after 16 hrs by beta galactosidase reporter gene assay. It is filed as cell-based.
Assay [16] addresses T6, Adenosine receptor A3 (Homo sapiens) (UniProt P0DMS8).
T6 sequence (whole entry): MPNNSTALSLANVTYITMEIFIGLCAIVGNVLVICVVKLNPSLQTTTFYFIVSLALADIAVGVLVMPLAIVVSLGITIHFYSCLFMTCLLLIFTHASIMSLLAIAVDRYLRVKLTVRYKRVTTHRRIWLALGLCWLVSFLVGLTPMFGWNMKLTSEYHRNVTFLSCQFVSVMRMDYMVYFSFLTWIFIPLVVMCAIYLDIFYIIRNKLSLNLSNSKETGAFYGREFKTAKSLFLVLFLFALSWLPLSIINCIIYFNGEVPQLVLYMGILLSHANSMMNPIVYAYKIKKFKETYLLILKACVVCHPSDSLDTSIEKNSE
As to the kind of experiment: Agonist activity at human Adenosine A3 receptor transfected in CHO-K1 cells assessed as inhibition of forskolin-stimulated cAMP production after 30 mins by multimode microplate reader analysis relative to total forskolin. More on the design: concentration or dose not given beside the values. It is filed as functional, cell-based. In outline:
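CHO-K1 cells are transiently transfected with receptor (2 µg DNA, FuGene 6) and harvested at 48 h. Cells are resuspended in PBS with 0.1% BSA and 25 µM rolipram, at 2500 cells/well. They are co-incubated with 10 µM forskolin and ligand (10 pM to 1 µM) for 30 min at room temperature. cAMP is measured by LANCE kit. Data are expressed as % of the 10 µM forskolin response.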

Assay [17] addresses T2, Adenosine receptor A2a. The source holds these as a separate data set.
For another assay, the target named is T7, Adenosine receptor A3 (Homo sapiens, UniProt P0DMS8).
T7 sequence (P0DMS8 whole entry): T6 sequence (whole entry)
The experiment in a line: (§5) Agonist activity at human Adenosine A3 receptor transfected in CHO-K1 cells assessed as inhibition of forskolin-stimulated cAMP production after 30 mins by multimode microplate reader analysis. Format: functional, cell-based. In outline: (§6)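 CHO-K1 cells are transiently transfected with receptor (2 µg DNA, FuGene 6) and harvested at 48 h. They are co-incubated with 10 µM forskolin and ligand (10 pM to 1 µM) for 30 min at room temperature. cAMP is measured by LANCE kit. Data are expressed as % of the 10 µM forskolin response.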

In assay [18] the target is T4, Adenosine receptor A2b (Homo sapiens). The description is as §3. Format: cell-based. In outline:
as §4

For assay [19], the target named is T6, Adenosine receptor A3 (Homo sapiens). The description is as §5. It is filed as functional, cell-based. In outline:
as §6

The source made the active and inactive calls. The rule behind the calls is not given here.

Turning to `O[C@@H]1[C@H](O)[C@@H](CSc2ccccc2F)O[C@H]1n1cnc2c(N[C@@H]3CCC[C@H]3O)ncnc21` [GS-9667], the Ki (in general, the equilibrium dissociation constant of an inhibitor or competing ligand from its target) on Adenosine receptor A1 [1] amounted to 1100 nM; on Adenosine receptor A1 [2], 113 nM. The pKA entry (on Adenosine receptor A2a [3]; in assay [5]; in assay [7]) was “inactive” each time. At Adenosine receptor A1 [4], the Kb was 5010 nM. Besides, the outcome (in [6]; on Adenosine receptor A2a [8]; in assay [9]) was inactive.
For the molecule `CCNC(=O)[C@H]1O[C@@H](n2cnc3c(N[C@@H]4CCC[C@H]4OCc4ccccc4)ncnc32)[C@H](O)[C@@H]1O`, the log(activity) in assay [10] worked out at 1.6; in [14], 0.1; on Adenosine receptor A2a [17] it was 0.5. In addition, in assay [11], the Emax (commonly the size of the effect at its maximum, as opposed to the concentration needed) was 32.2%. Further, the EC50 (usually the concentration giving half of the maximal effect) at Adenosine receptor A2b was 126000 nM; on Adenosine receptor A2a [13], 15800 nM; at Adenosine receptor A1 [15] it was 1000 nM. Further, the IC50 (usually the midpoint of a concentration-inhibition curve) is 0.0295 nM on Adenosine receptor A1 [12] and 269 nM at Adenosine receptor A3. In addition, the results for the pKA (on Adenosine receptor A2a [3]; in [5]; in [7]) were 3.9, 4.3 and 3.5, respectively. Also, the Activity in [16] is -38%.
Regarding `CCNC(=O)[C@H]1O[C@@H](n2cnc3c(N[C@@H]4CCC[C@H]4O)ncnc32)[C@H](O)[C@@H]1O`, the log(activity) in assay [10] is 1.6; in assay [14], -0.2; at Adenosine receptor A2a [17] it was 0.3. The same molecule yielded an Emax in assay [11] of 49.2%. Also, the EC50 at Adenosine receptor A2b is 331000 nM; at Adenosine receptor A2a [13], 5750 nM; on Adenosine receptor A1 [15], 316 nM. Moreover, the IC50 on Adenosine receptor A1 [12] was 6.17 nM; at Adenosine receptor A3, 2.29 nM. Besides, the pKA came to 4.6 on Adenosine receptor A2a [3], 4.8 in assay [5] and 4.2 in assay [7]. Further, the Activity in [16] is -37.9%.
`OC[C@H]1O[C@@H](n2cnc3c(NC45CC6CC(CC(C6)C4)C5)ncnc32)[C@H](O)[C@@H]1O` registered a log(activity) in [10] of 1.8. Further, in assay [11], the Emax entry is “inactive”. Besides, the pEC50 entry (in assay [18]; on Adenosine receptor A2a [13]) was “inactive” in each case. For the same molecule, the 50% inhibitory concentration (IC50) on Adenosine receptor A1 [12] is 19.1 nM. Moreover, the pKA entry (at Adenosine receptor A2a [3]; in [7]) was “inactive” each time. Further, in assay [5], the pKA turned out to be 3. Besides, a half-maximal response on Adenosine receptor A1 [15] (EC50) required 15800 nM. Further, the result in [16] was inactive. In [19], the pIC50 entry is “inactive”.
As to `O[C@@H]1[C@H](O)[C@@H](CSc2ccccc2F)O[C@H]1n1cnc2c(N[C@@H]3CCC[C@H]3OCc3ccccc3)ncnc21`, the pKA result (at Adenosine receptor A2a [3]; in assay [5]; in assay [7]) was “inactive” throughout. Besides, at Adenosine receptor A1 [4], the Kb was 398 nM. Besides, the result (in assay [6]; on Adenosine receptor A2a [8]; in assay [9]) was inactive.
Take `CCNC(=O)[C@H]1O[C@@H](n2cnc3c(NC45CC6CC(CC(C6)C4)C5)ncnc32)[C@H](O)[C@@H]1O`: in [10], the log(activity) turned out to be 1.2. Also, the Emax result in assay [11] was “inactive”. The pEC50 result (in assay [18]; on Adenosine receptor A2a [13]) was “inactive” throughout. The IC50 on Adenosine receptor A1 [12] was 2.88 nM. The pKA result (at Adenosine receptor A2a [3]; in assay [7]) was “inactive” in each case. Besides, the pKA in assay [5] came out at 4.2. On Adenosine receptor A1 [15], this molecule showed a 50% effective concentration (EC50) of 3980 nM. Besides, in assay [16], the outcome was inactive. Further, the pIC50 result in [19] was “inactive”.

The values above are taken from ChEMBL document CHEMBL3769381 (J Med Chem, 2016).
